Bioassay records: PubChem, several laboratories
This is a sample that favours compounds with a hit; in the whole collection about 3.8% have one here.
OX1R antag-1 = blocks the human orexin 1 receptor. AID 485270. O43613. OX1R-expressing cells, FRET antagonist read-out. 330,000 tested, 1.8% active. inhibition, % at 6.6 µM; in the data active = inhibition mostly above about 38%, no sharp cut-off; inactive = mostly below about 40%;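 also: 0% = agonist challenge alone and 100% = reference antagonist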
GPR7 antagonist = antagonists of human GPR7 (neuropeptides B/W receptor 1); inhibition, % at 4.4 µM; GPR7-expressing cells, fluorescence antagonist assay; P48145; 290,000 tested, 1.1% active; in the data active = inhibition above about 16%, passing the limit was not always enough;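 also: cells stimulated with the agonist NPW; 0% = agonist with vehicle and 100% = vehicle without agonist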
Target sequence (P48145 whole entry, looked up): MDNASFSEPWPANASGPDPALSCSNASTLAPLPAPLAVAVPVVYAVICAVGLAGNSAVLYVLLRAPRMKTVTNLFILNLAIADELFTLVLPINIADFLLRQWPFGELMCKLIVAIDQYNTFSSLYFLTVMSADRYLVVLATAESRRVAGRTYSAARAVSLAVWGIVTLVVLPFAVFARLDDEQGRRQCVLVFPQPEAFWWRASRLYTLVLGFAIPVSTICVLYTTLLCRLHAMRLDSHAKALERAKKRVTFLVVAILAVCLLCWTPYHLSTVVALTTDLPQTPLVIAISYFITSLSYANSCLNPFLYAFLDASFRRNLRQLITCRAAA
CHO parental Ca = counter-screen for OX1R antagonists: effect in parental CHO cells; parental CHO-K1, ATP-induced calcium, Fluo-8 fluorescence; inhibition, % at 5.6 µM; 330,000 tested, 0.63% active; AID 463079;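 active = inhibition above that plate's mean sample inhibition plus 3 SD, cut at about 26% in these data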;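 also: 0% = ATP-challenged DMSO wells and 100% = DMSO wells without ATP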
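Assay system: untransfected parental CHO cell line. Also added: ATP agonist challenge. Dosing: one dose, 5.6 µM nominal. Measured by: Fluo-8 fluorescence. Read-out: % inhibition. Benchmarks: ATP wells versus no-ATP DMSO wells. Repeats: no replicates.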
OX1R antag-2 = antagonists of human orexin 1 receptor | CHO/OX1R cells, Fluo-8 calcium fluorescence, orexin A | O43613 | AID 434989 | 330,000 tested, 0.43% active | inhibition, % at 5 µM;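 active = inhibition above its plate's threshold, mean inhibition of all tested compounds on the plate plus 3 SD, cut at about 37% in these data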;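 also: 0% = orexin A challenge wells and 100% = SB-334867-A antagonist wells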
MPTP inh = blocks calcium-induced mitochondrial swelling; isolated mouse mitochondria, Ca2+ swelling absorbance, 30 min; inhibition, % at 10 µM; 360,000 tested, 1.4% active;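 active = inhibition of 50% or more, scaled per plate between neutral and stimulator controls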;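 also: 0% = DMSO wells given calcium and 100% = 1 mM EGTA wells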
MPTP counter = mitochondrial membrane potential, counter-screen; AID 624504; isolated mitochondria, Rhodamine 123 fluorescence; shares compounds with MPTP inh; inhibition, % at 10 µM; 5,000 tested, 78% active; in the data active = inhibition above about 22%;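 also: 0% = DMSO vehicle and 100% = positive control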
MPTP abs DR = dose response confirmation of mitochondrial permeability transition pore inhibitors; shares compounds with MPTP inh; isolated mitochondria swelling, absorbance; IC50, µM; 780 tested, 58% active; AID 651561; in the data active = IC50 below about 20 µM
MPTP cs DR = MPTP inhibitor counter-screen activity, dose response | isolated mitochondria counterscreen, fluorescence read-out | shares compounds with MPTP inh | AID 651564 | IC50, µM | 780 tested, 49% active; in the data active = IC50 below about 80 µM
Active calls of the source: *; · = not tested or not shown.

SMILES	OX1R antag-1	GPR7 antagonist	CHO parental Ca	OX1R antag-2	MPTP inh	MPTP counter	others
O=C(Nc1ccc(F)cc1)Nc1ccccc1N1CCCCC1	16	-16	-21	-22	85*	77*
NS(=O)(=O)c1ccc(CCNc2ncnc3sccc23)cc1	10	18	22	9	74*	81*
COc1cccc(NC(=O)CSC(N)=O)c1	3	-8	-11	10	0	·
O=C(CCCOc1ccccc1)Nc1ccc(S(=O)(=O)Nc2ccccn2)cc1	9	0	-19	-21	0	·
C#CCOCCOCCOCCNc1nc(N2CCN(C(=O)[C@H](CCCN=C(N)N)n3cc(C(N)[C@@H](C)CC)nn3)CC2)nc(N2CCN(C(=O)[C@H](CCCCN)n3cc([C@@H](N)[C@H](C)CC)nn3)CC2)n1 (some centres not stated)	0	·	2	0	101*	-6	MPTP abs DR=1.5*;MPTP cs DR=>80
COc1cccc(/C=N/Nc2snc(SC)c2C#N)c1O	60*	-9	0	10	99*	86*
O=C(CSCc1ccc(Cl)cc1)Nc1ccc(S(=O)(=O)N2CCCCCC2)cc1	-4	-4	-4	-17	53*	80*
COc1ccccc1C(=O)NC(=S)NNC(=O)c1sc2ccccc2c1Cl	43	0	-3	9	95*	-7
CCOC(=O)c1c(C)[nH]c(C(=O)N/N=C\c2ccccc2Cl)c1C	27	6	-20	2	92*	88*
FC(F)(F)c1cc(Cc2nc3ccccc3n2C(CCc2ccccc2)c2nc3ccccc3[nH]2)cc(C(F)(F)F)c1 (configuration not stated)	·	·	·	·	14	·
CCOc1ccccc1NC(=O)C(OC(=O)C1CC1)c1ccccc1 (configuration not stated)	23	-17	-18	-28	0	·
O=C(c1cc(C2CC2)nc2ccc(Br)cc12)N1N=C(C(F)F)CC1(O)C(F)F (configuration not stated)	19	-6	7	-19	75*	84*
O=S(=O)(c1ccc(Cl)cc1)N1CCN(C(=S)Nc2ccc(F)c(Cl)c2)CC1	5	-7	-6	-26	85*	88*
COc1cc(C)c(NC(=S)Nc2cccc(Cl)c2)cc1OC	10	1	-1	1	83*	83*
CC(C)(C)C(=O)Nc1nnc(SCC(=O)NC2CCCC2)s1	19	-18	-10	-10	-1	·
CCOC(=O)c1c(C(F)(F)C(F)(F)C(F)(F)C(F)(F)F)n[nH]c1C	6	-25	-4	-12	73*	78*
O=C(O)CCN1C(=O)/C(=C\c2ccc(-c3nc4ccccc4s3)o2)SC1=S	4	0	8	14	89*	-25
COc1ccc(OC)c(Nc2ccc(C(=O)O)cc2[N+](=O)[O-])c1	33	5	-3	8	2	·
COc1cc(S(=O)(=O)Nc2ccc3nc(C)sc3c2)ccc1NC(C)=O	2	·	-12	3	68*	86*
Oc1ccc2ccccc2c1CNc1ccccn1	4	-9	-6	-15	1	·
O=C(O)c1ccccc1-c1c2cc(I)c(=O)c(I)c-2oc2c(I)c(O)c(I)cc12	38	·	78*	79*	79*	-17
CCOc1ccccc1CNC(=O)c1ccc2nc(N3CCOCC3)sc2c1	19	-4	-11	-39	-3	·
COCCCn1c(C(=O)Nc2ccc3c(c2)OCO3)cc2c(=O)n3cccc(C)c3nc21	·	·	·	·	2	·
COc1cc(NC(=O)Cn2nc(C(F)(F)F)c(Br)c2C)cc([N+](=O)[O-])c1	21	-3	-8	6	85*	82*
Cc1ccc(C(=O)NCC(=O)N2CCc3ccccc3C2)cc1C	0	-7	-17	-40	0	·
CCOc1ccccc1NC(=O)CSc1nc(=O)n(CCCN2CCOCC2)c2c1CCCC2	27	·	-25	-23	-2	·
COc1ccccc1N/C(N)=N/c1nc(C)cc(C)n1	1	-9	-11	-26	2	·
